Test results taken from ChEMBL document CHEMBL1122848, “5-(Haloalkyl)-2'-deoxyuridines: a novel type of potent antiviral nucleoside analogue” (1985).
Converted amounts (≈) assume the structure as drawn.

What was measured:
HEp-2 = test: Minimum toxic effect against HEp-2 cells.; format: functional, Homo sapiens
Outline: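 Uninfected HEp-2 cells were exposed to 3-fold serial dilutions of compound in E-MEM with FCS, run alongside the CPE assay. Cell density was set to reach a monolayer in 1–2 days. Plates were fixed and stained at 3 days. MTC is the lowest concentration causing visible toxic effects.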

Human alphaherpesvirus 2 = test: Minimum inhibitory concentration against HSV-2.; format: functional
Outline: (§1)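 CPE-inhibition assay in HEp-2 cells. Compound was serially diluted 3-fold in E-MEM, then virus (HSV-1 Brand or HSV-2 K979) and a cell suspension in E-MEM plus 15% FCS were added together. Virus input gave 90–100% CPE in infected controls after 3 days. Plates were then fixed and stained, and CPE was scored.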

Human alphaherpesvirus 1 = test: Minimum inhibitory concentration against HSV-1.; format: functional; outline: as §1
Mus musculus [1] = test: In vivo evaluation for the percent survivors in systemic HSV-1 infection of Mice administered through intraperitoneal at a dose 1 mg/kg per day; format: functional
Outline: (§2)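 Systemic infection model in hairless (hr/hr) mice weighing 18–20 g, twelve per group. Mice were inoculated i.p. with HSV-1 (Brand) at 2 × 10⁵ PFU/0.2 mL per mouse. Compound was given twice a day i.p. or by oral gavage at the stated daily dose. Read-out was percent survivors.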

Mus musculus [2] = test: In vivo evaluation for the percent survivors in systemic HSV-1 infection of Mice administered through oral route at a dose 2.5 mg/kg per day; format: functional; outline: as §2
Mus musculus [3] = test: In vivo evaluation for the percent survivors in systemic HSV-1 infection of Mice administered through intraperitoneal at a dose 50 mg/kg per day; format: functional; outline: as §2
Mus musculus [4] = test: In vivo evaluation for the percent survivors in systemic HSV-1 infection of Mice administered through oral route at a dose 5 mg/kg per day; format: functional; outline: as §2
Mus musculus [5] = test: In vivo evaluation for the percent survivors in systemic HSV-1 infection of Mice administered through intraperitoneal at a dose 10 mg/kg per day; format: functional; outline: as §2
Mus musculus [6] = test: In vivo evaluation for the percent survivors in systemic HSV-1 infection of Mice administered through oral route at a dose 50 mg/kg per day; format: functional; outline: as §2
Mus musculus [7] = test: In vivo evaluation for the percent survivors in systemic HSV-1 infection of Mice administered through intraperitoneal at a dose 5 mg/kg per day; format: functional; outline: as §2
Mus musculus [8] = test: In vivo evaluation for the percent survivors in systemic HSV-1 infection of Mice administered through intraperitoneal at a dose 100 mg/kg per day; format: functional; outline: as §2
Mus musculus [9] = test: In vivo evaluation for the percent survivors in systemic HSV-1 infection of Mice administered through at a dose 25 mg/kg per day; format: functional; outline: as §2
Mus musculus [10] = test: In vivo evaluation for the percent survivors in systemic HSV-1 infection of Mice administered through oral route at a dose 25 mg/kg per day; format: functional; outline: as §2
Mus musculus [11] = test: Effect of delayed treatment on mortality of systemically infected mice at 25 mg/kg per day administered Intraperitoneally after 3 hr of start of treatment; format: functional; details: route intraperitoneal
Outline: (§3)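 Hairless (hr/hr) mice, 18–20 g, ten per group, inoculated intraperitoneally with HSV-1 strain Brand at 2 × 10⁵ PFU/0.2 mL per mouse. Dosing was 25 mg/kg per day, given twice daily either intraperitoneally or orally by gavage. Treatment started at 3, 24, 48 or 72 h post-infection. Read-out was percent survivors.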

Mus musculus [12] = test: Effect of delayed treatment on mortality of systemically infected mice at 25 mg/kg per day administered through oral route after 3 hr of start of treatment; format: functional; outline: as §3
Mus musculus [13] = test: In vivo evaluation for the percent survivors in systemic HSV-1 infection of Mice administered intraperitoneally at a dose 100 mg/kg per day; format: functional; details: route intraperitoneal; outline: as §2
Mus musculus [14] = test: Effect of delayed treatment on mortality of systemically infected mice at 25 mg/kg per day administered through oral route after 72 hr of start of treatment; format: functional; outline: as §3
Mus musculus [15] = test: In vivo evaluation for the percent survivors in systemic HSV-1 infection of Mice administered intraperitoneally at a dose 50 mg/kg per day; format: functional; details: route intraperitoneal; outline: as §2
Mus musculus [16] = test: Effect of delayed treatment on mortality of systemically infected mice at 25 mg/kg per day administered through oral route after 24 hr of start of treatment; format: functional; outline: as §3
Mus musculus [17] = test: In vivo evaluation for the percent survivors in systemic HSV-1 infection of Mice administered intraperitoneally at a dose 5 mg/kg per day; format: functional; details: route intraperitoneal; outline: as §2
Mus musculus [18] = test: Effect of delayed treatment on mortality of systemically infected mice at 25 mg/kg per day administered Intraperitoneally after 72 hr of start of treatment; format: functional; details: route intraperitoneal; outline: as §3
Mus musculus [19] = test: In vivo evaluation for the percent survivors in systemic HSV-1 infection of Mice administered intraperitoneally at a dose 25 mg/kg per day; format: functional; details: route intraperitoneal; outline: as §2
Mus musculus [20] = test: Effect of delayed treatment on mortality of systemically infected mice at 25 mg/kg per day administered through oral route after 48 hr of start of treatment; format: functional; outline: as §3
Mus musculus [21] = test: In vivo evaluation for the percent survivors in systemic HSV-1 infection of Mice administered intraperitoneally at a dose 10 mg/kg per day; format: functional; details: route intraperitoneal; outline: as §2
Mus musculus [22] = test: Effect of delayed treatment on mortality of systemically infected mice at 25 mg/kg per day administered Intraperitoneally after 48 hr of start of treatment; format: functional; details: route intraperitoneal; outline: as §3
Mus musculus [23] = test: Effect of delayed treatment on mortality of systemically infected mice at 25 mg/kg per day administered Intraperitoneally after 24 hr of start of treatment; format: functional; details: route intraperitoneal; outline: as §3
Mus musculus [24] = test: In vivo evaluation for the percent survivors in systemic HSV-1 infection of Mice administered intraperitoneally at a dose 1 mg/kg per day; format: functional; details: route intraperitoneal; outline: as §2

SMILES | MTC (HEp-2) | MIC (Human alphaherpesvirus 2) | MIC (Human alphaherpesvirus 1) | other results
O=c1[nH]c(=O)n([C@H]2C[C@H](O)[C@@H](CO)O2)cc1CCCCl | 100 µg/mL | 30 µg/mL (≈ 98.4 µM) | 0.3 µg/mL (≈ 0.984 µM) | –
O=c1[nH]c(=O)n(C2CC(O)C(CI)O2)cc1CCI (stereo not given) | 100 µg/mL | > 100 µg/mL | 30 µg/mL (≈ 61 µM) | –
Nc1ncnc2c1ncn2[C@@H]1O[C@H](CO)[C@@H](O)[C@@H]1O [VIDARABINE] | 100 µg/mL | 10 µg/mL (≈ 37.4 µM) | 10 µg/mL (≈ 37.4 µM) | –
O=c1[nH]c(=O)n([C@H]2C[C@H](O)[C@@H](CO)O2)cc1CCCO | 330 µg/mL | > 100 µg/mL | > 100 µg/mL | –
COC(=O)/C=C/c1cn([C@H]2C[C@H](O)[C@@H](CO)O2)c(=O)[nH]c1=O | 100 µg/mL | 30 µg/mL (≈ 96.1 µM) | 0.3 µg/mL (≈ 0.961 µM) | –
O=c1[nH]c(=O)n([C@@H]2C[C@H](O)[C@@H](CO)O2)cc1CCCl | 100 µg/mL | 100 µg/mL (≈ 344 µM) | 3 µg/mL (≈ 10.3 µM) | –
O=c1[nH]c(=O)n([C@H]2C[C@H](O)[C@@H](CO)O2)cc1CCBr | 100 µg/mL | 100 µg/mL (≈ 298 µM) | 3 µg/mL (≈ 8.95 µM) | –
O=c1[nH]c(=O)n(C2CC(O)C(CCl)O2)cc1CCCCl (stereo not given) | 330 µg/mL | > 100 µg/mL | > 100 µg/mL | –
O=c1[nH]c(=O)n([C@H]2C[C@H](O)[C@@H](CO)O2)cc1CCO | 330 µg/mL | 100 µg/mL (≈ 367 µM) | 100 µg/mL (≈ 367 µM) | –
Nc1nc2c(ncn2COCCO)c(=O)[nH]1 [ACYCLOVIR] | 330 µg/mL | 3 µg/mL (≈ 13.3 µM) | 0.3 µg/mL (≈ 1.33 µM) | Survivors (Mus musculus [1]): 54%; Survivors (Mus musculus [2]): 0%; Survivors (Mus musculus [3]): 100%; Survivors (Mus musculus [4]): 9%; Survivors (Mus musculus [5]): 83%; Survivors (Mus musculus [6]): 92%; Survivors (Mus musculus [7]): 75%; Survivors (Mus musculus [8]): 91%; Survivors (Mus musculus [9]): 100%; Survivors (Mus musculus [10]): 55%
O=C([O-])P(=O)([O-])[O-].[Na+].[Na+].[Na+] [FOSCARNET SODIUM] | 330 µg/mL | 30 µg/mL | 10 µg/mL | –
O=c1[nH]c(=O)n([C@H]2C[C@H](O)[C@@H](CO)O2)cc1/C=C/Br [BRIVUDINE] | 100 µg/mL | 3 µg/mL (≈ 9.01 µM) | 0.003 µg/mL (≈ 0.00901 µM) | Survivors (Mus musculus [1]): 33%; Survivors (Mus musculus [2]): 0%; Survivors (Mus musculus [3]): 33%; Survivors (Mus musculus [4]): 0%; Survivors (Mus musculus [5]): 18%; Survivors (Mus musculus [6]): 8%; Survivors (Mus musculus [7]): 25%; Survivors (Mus musculus [8]): 33%; Survivors (Mus musculus [9]): 8%; Survivors (Mus musculus [10]): 0%
O=c1[nH]c(=O)n([C@H]2C[C@H](O)[C@@H](CO)O2)cc1CCI | 330 µg/mL | 30 µg/mL (≈ 78.5 µM) | 1 µg/mL (≈ 2.62 µM) | –
O=c1[nH]c(=O)n(C2CC(O)C(CBr)O2)cc1CCBr (stereo not given) | 330 µg/mL | 100 µg/mL (≈ 251 µM) | 30 µg/mL (≈ 75.4 µM) | –
O=c1[nH]c(=O)n([C@H]2C[C@H](O)[C@@H](CO)O2)cc1I [IDOXURIDINE] | 100 µg/mL | 0.3 µg/mL (≈ 0.847 µM) | 0.3 µg/mL (≈ 0.847 µM) | –
O=c1nc2c(cn1[C@H]1C[C@H](O)[C@@H](CO)O1)CCO2 | 330 µg/mL | > 100 µg/mL | > 100 µg/mL | –
O=c1[nH]c(=O)n([C@@H]2C[C@H](O)[C@@H](CO)O2)cc1CCBr | 330 µg/mL | > 100 µg/mL | 3 µg/mL (≈ 8.95 µM) | –
O=c1[nH]c(=O)n([C@H]2C[C@H](O)[C@@H](CO)O2)cc1CCCl | 330 µg/mL | 3 µg/mL (≈ 10.3 µM) | 0.03 µg/mL (≈ 0.103 µM) | Survivors (Mus musculus [11]): 100%; Survivors (Mus musculus [12]): 80%; Survivors (Mus musculus [13]): 100%; Survivors (Mus musculus [14]): 70%; Survivors (Mus musculus [2]): 82%; Survivors (Mus musculus [15]): 92%; Survivors (Mus musculus [16]): 90%; Survivors (Mus musculus [17]): 92%; Survivors (Mus musculus [18]): 60%; Survivors (Mus musculus [4]): 67%; Survivors (Mus musculus [19]): 83%; Survivors (Mus musculus [20]): 100%; Survivors (Mus musculus [6]): 100%; Survivors (Mus musculus [21]): 91%; Survivors (Mus musculus [22]): 80%; Survivors (Mus musculus [23]): 100%; Survivors (Mus musculus [10]): 100%; Survivors (Mus musculus [24]): 75%
O=c1[nH]c(=O)n(C2CC(O)C(CCl)O2)cc1CCCl (stereo not given) | 330 µg/mL | > 100 µg/mL | 100 µg/mL (≈ 323 µM) | –
